Screening results (PubChem)
SMARCA2 activ = SMARCA2 function activation, primary screen | AID 652017 | MG213 cells, MMTV-luciferase reporter, dexamethasone, overnight | activation, % at 9.1 µM | hit rate 1% among 370,000; in the data active = activation above about 7.8%
TAG inh = inhibitors of triacylglycerol accumulation; H9c2 cells, Nile Red lipid (TAG) fluorescence; cells loaded with 200 µM oleic acid; inhibition, % at 12.5 µM; hit rate 0.66% among 230,000;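 active = pattern-corrected inhibition of lipid staining of at least 50% with the nuclear-stain viability signal not falling by more than 50%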
SR-BI DiI-HDL act = SR-BI HDL lipid transfer activation. CHO ldlA[mSR-BI] cells, DiI-HDL uptake fluorescence, 3 h; 100 = double the neutral-control signal. activation, % at 12.5 µM. hit rate 0.096% among 320,000. AID 504775;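 active = mean replicate activation of at least 60% and every replicate at or above 60%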
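Test system: SR-BI-overexpressing, LDLR-lacking CHO cells. Measured by: DiI fluorescence, bottom read. Medium: Ham's F12 with 0.5% BSA, HEPES 25 mM, pH 7.4. Timing: 3 h uptake period with compound, 37 °C.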
Vif inh = HIV Vif inhibition. HEK293T cells, Vif self-association by quenched fluorescence, imaging, 24 h. AID 602346. hit rate 0.35% among 340,000. inhibition, % at 7.49 µM; in the data active = inhibition above about 50%, passing the limit was not always enough
SR-BI DiI inh = blocks mouse SR-BI lipid uptake from DiI-HDL | hit rate 0.96% among 320,000 | AID 488896 | ldlA[mSR-BI] CHO cells, DiI-HDL uptake fluorescence, 3 h | Q61009 | inhibition, % at 12.5 µM;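 active = mean replicate inhibition of at least 70% and a set share of replicates each scoring 70 or more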
Target sequence (Q61009 whole entry, looked up): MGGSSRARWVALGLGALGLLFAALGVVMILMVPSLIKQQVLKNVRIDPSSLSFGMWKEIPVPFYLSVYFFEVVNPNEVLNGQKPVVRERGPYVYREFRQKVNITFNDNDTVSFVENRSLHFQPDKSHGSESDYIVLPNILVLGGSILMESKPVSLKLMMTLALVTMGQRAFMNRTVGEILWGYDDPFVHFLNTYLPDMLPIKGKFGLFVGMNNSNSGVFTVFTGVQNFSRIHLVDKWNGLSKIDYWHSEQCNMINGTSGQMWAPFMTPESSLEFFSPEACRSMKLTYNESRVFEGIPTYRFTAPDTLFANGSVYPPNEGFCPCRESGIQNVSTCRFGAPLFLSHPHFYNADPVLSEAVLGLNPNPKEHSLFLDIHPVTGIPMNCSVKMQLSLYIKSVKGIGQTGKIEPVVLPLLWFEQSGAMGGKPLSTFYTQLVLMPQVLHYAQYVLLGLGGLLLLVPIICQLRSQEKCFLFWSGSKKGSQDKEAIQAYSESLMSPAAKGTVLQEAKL
Numbers stand for hits. In the library only some 2.5% were active in any assay of this set; here they are far more common.

Cc1ccc(S(=O)(=O)N2CCN(C(=O)COC(=O)c3cc([N+](=O)[O-])ccc3NCCO)CC2)c(C)c1 was read as SMARCA2 activ inactive, TAG inh inactive, SR-BI DiI-HDL act inactive, Vif inh inactive and SR-BI DiI inh 79.
Cc1ccc2c(c1)N(CC(=O)N1CCCCCC1)C(=O)C(C)O2 (stereo unspecified) was read as SMARCA2 activ inactive, SR-BI DiI-HDL act inactive, Vif inh 69 and SR-BI DiI inh inactive.
CCC(=O)c1ccc(OCC(=O)OCC(=O)Nc2cccc(S(=O)(=O)N3CCOCC3)c2)cc1 was read as SMARCA2 activ 7.8, TAG inh inactive, SR-BI DiI-HDL act inactive, Vif inh inactive and SR-BI DiI inh inactive.
`COc1ccc(-n2cc(-c3ccccc3)c3c(N4CC(C)OC(C)C4)ncnc32)cc1` (stereo unspecified) gave SMARCA2 activ inactive, TAG inh inactive, SR-BI DiI-HDL act inactive, Vif inh inactive and SR-BI DiI inh 76.
Screening Cc1ccccc1NC(=S)N(Cc1cccs1)C1CCCC1 returned SMARCA2 activ inactive, TAG inh inactive, SR-BI DiI-HDL act inactive, Vif inh 51 and SR-BI DiI inh inactive.
Screening O=C(NCCCNC(=O)c1cc(Cl)ccc1Cl)c1ccco1 returned SMARCA2 activ inactive, SR-BI DiI-HDL act inactive, Vif inh inactive and SR-BI DiI inh inactive.
For Cc1cc(=O)[nH]c(SCn2nnc3ccccc3c2=O)n1 the results were SMARCA2 activ inactive, SR-BI DiI-HDL act inactive, Vif inh inactive and SR-BI DiI inh inactive.
Screening NNC(=O)c1oc2nc(-c3ccccc3)cc(-c3ccccc3)c2c1N returned SMARCA2 activ inactive, SR-BI DiI-HDL act inactive, Vif inh 71 and SR-BI DiI inh 98.
For CN(C)c1ccc(C=c2c3cc([N+](=O)[O-])ccc3n3c2cc(-c2ccccc2)[n+]3C)cc1 the results were SMARCA2 activ inactive, TAG inh inactive, SR-BI DiI-HDL act inactive, Vif inh inactive and SR-BI DiI inh 84.
Screening CCOc1ccccc1NC(=O)C1C2CCC3C(CCC21)C3(Cl)Cl (stereo unspecified) returned SMARCA2 activ inactive, SR-BI DiI-HDL act inactive, Vif inh inactive and SR-BI DiI inh 73.
For CCCCN(CC)CCNC(=S)Nc1ccc2nc(N3CCN(C)CC3)cc(C)c2c1 the results were SMARCA2 activ inactive, SR-BI DiI-HDL act inactive, Vif inh inactive and SR-BI DiI inh inactive.
Screening COC(=O)[C@]12C[C@H](CC(=O)N3CCCCC3)C(=O)N(Cc3ccccc3)C1=C[C@H](C1CCCC1)O[C@@H]2C returned SMARCA2 activ inactive.
`Cc1onc(-c2ccccc2)c1C(=O)NC(=S)NNC(=O)c1ccccc1O` gave SMARCA2 activ inactive, SR-BI DiI-HDL act inactive and SR-BI DiI inh 117.
For CCNC(=O)N1CCN(c2ccc(N3CCN(Cc4ccccc4)[C@@H](C)C3)c(C)c2)[C@H](C)C1 the results were SMARCA2 activ inactive.
For CCOC(=O)c1[nH]c2ccc(F)cc2c1NC(=O)c1ccccc1C(=O)O the results were SMARCA2 activ inactive, SR-BI DiI-HDL act inactive, Vif inh inactive and SR-BI DiI inh inactive.
NC(=NCc1ccccc1)NC(=O)c1nc(Cl)c(N)nc1N was read as SMARCA2 activ inactive, TAG inh inactive, SR-BI DiI-HDL act inactive, Vif inh inactive and SR-BI DiI inh inactive.
Screening COc1ccccc1/C=N/NC(=O)c1ccc(N(C)S(=O)(=O)c2ccccc2)cc1 returned SMARCA2 activ inactive, SR-BI DiI-HDL act inactive, Vif inh inactive and SR-BI DiI inh 84.
For COc1ccc(CCNC(=O)CCCn2c(=O)c3cccn3c3cccnc32)c(OC)c1OC the results were SMARCA2 activ inactive, SR-BI DiI-HDL act inactive, Vif inh inactive and SR-BI DiI inh inactive.
Screening COc1ccccc1NC(=O)c1c(Nc2ccccc2F)sc(C(=O)Nc2cccc(Cl)c2)c1N returned SMARCA2 activ inactive, SR-BI DiI-HDL act inactive, Vif inh inactive and SR-BI DiI inh 75.
`CCCCn1c(SCC(=O)Nc2nnc(C(C)C)s2)nc2c1c(=O)n(C)c(=O)n2C` gave SMARCA2 activ inactive, SR-BI DiI-HDL act inactive, Vif inh 52 and SR-BI DiI inh inactive.
`O=C(NCc1cccnc1)c1cc(C2CCCN(S(=O)(=O)c3ccccc3)C2)on1` (stereo unspecified) gave SMARCA2 activ inactive, TAG inh inactive and Vif inh inactive.
For Cc1cc(NC(=O)c2c(F)cccc2Cl)n(-c2nc3ccccc3[nH]2)n1 the results were SMARCA2 activ inactive, TAG inh inactive, SR-BI DiI-HDL act inactive, Vif inh inactive and SR-BI DiI inh 92.
For CCOC(=O)C1CCN(C(=O)c2ccc(OC)cc2OC)CC1 the results were SMARCA2 activ inactive, SR-BI DiI-HDL act inactive and SR-BI DiI inh inactive.
`O=c1c2ccccc2nnn1CSc1nc2ccccc2[nH]1` gave SMARCA2 activ 14, SR-BI DiI-HDL act inactive, Vif inh inactive and SR-BI DiI inh inactive.
`CCCCNc1cccc2c1S(=O)(=O)N[C@@H](CC(C)C)CO2` gave SMARCA2 activ inactive.
Screening Cc1c(C(=O)NN)sc(=S)n1C returned SMARCA2 activ inactive, TAG inh inactive, SR-BI DiI-HDL act inactive, Vif inh inactive and SR-BI DiI inh inactive.
For CCCCNc1nc2c(c(=O)[nH]c(=O)n2C)n1CCCc1ccccc1 the results were SMARCA2 activ inactive, TAG inh inactive and Vif inh inactive.
`O=c1c2ccccc2sn1-c1ccccc1` gave SMARCA2 activ inactive, TAG inh inactive, SR-BI DiI-HDL act inactive, Vif inh inactive and SR-BI DiI inh inactive.
CC(C)[C@H](NC(=O)c1ccc(Cl)cc1Cl)C(=O)N1CCC[C@H]1C(=O)NCc1ccccc1 was read as SMARCA2 activ inactive.
Screening Cc1cccc(OCCCN2CCCCCC2)c1 returned SMARCA2 activ inactive, SR-BI DiI-HDL act inactive, Vif inh inactive and SR-BI DiI inh inactive.
COc1ccc(-c2sc(NC(=O)c3ccc(C)cc3)nc2-c2ccc([N+](=O)[O-])cc2)cc1 was read as SMARCA2 activ inactive, TAG inh inactive, SR-BI DiI-HDL act inactive, Vif inh inactive and SR-BI DiI inh 90.
Screening O=C(N[C@H](Cc1ccccc1)C(=O)NCC1CCCCC1)[C@H]1O[C@@H](n2ccc(=O)[nH]c2=O)[C@H](O)[C@@H]1O returned SMARCA2 activ inactive.
Screening COC(=O)C1=C(C)N(Cc2ccccc2)C(=S)NC1c1ccc(Br)cc1 (stereo unspecified) returned SMARCA2 activ inactive.
`COc1cc(C(=O)Oc2cc(C)cc(C)c2)cc(OC)c1OC` gave SMARCA2 activ inactive, TAG inh inactive, SR-BI DiI-HDL act inactive, Vif inh inactive and SR-BI DiI inh 77.
Cc1ccc(Cl)c2c1NC(=O)C2(O)CC(=O)c1ccc(Br)cc1 (stereo unspecified) was read as SMARCA2 activ inactive, TAG inh inactive, SR-BI DiI-HDL act inactive, Vif inh inactive and SR-BI DiI inh inactive.
Screening O=Nc1[nH]c(=O)c(/C=C(\O)c2ccccc2)nc1NO returned SMARCA2 activ inactive, SR-BI DiI-HDL act inactive, Vif inh 106 and SR-BI DiI inh inactive.
